# UCH37 DUB inh: human UCH37 deubiquitinating enzyme inhibition; Q9Y5K5; purified proteasome/UCH37, Ub-AMC cleavage fluorescence; inhibition, % (test concentration not listed); hit rate 0.33% among 330,000; AID 588478;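 active = mean inhibition over replicate wells above about 20%, limit read from the data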;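 note: 0% = compound-free wells with enzyme and 100% = wells lacking proteasome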
#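 Material: Human UCH37 enzyme supplied as purified proteasome complex | Schedule: 30 min compound-proteasome preincubation then 25 min substrate reaction, room temperature | Detection: AMC fluorescence from Ub-AMC cleavage, excitation 355 nm, emission 460 nm | Benchmarks: Wells without proteasome as full block, compound-free enzyme plus substrate as uninhibited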
# PAFAH1B2 FP inh: blocks human PAF acetylhydrolase 1b catalytic subunit 2 | recombinant PAFAH1B2, FP-rhodamine activity probe, fluorescence polarization | inhibition, % at 3.39 µM | hit rate 1.2% among 340,000 | AID 492953;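 active = inhibition above the mean of all tested compounds plus 3 SD, cut at about 24% in these data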;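 note: 0% = enzyme with DMSO and 100% = wells lacking PAFAH1B2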
# Target sequence (P68402 whole entry, looked up): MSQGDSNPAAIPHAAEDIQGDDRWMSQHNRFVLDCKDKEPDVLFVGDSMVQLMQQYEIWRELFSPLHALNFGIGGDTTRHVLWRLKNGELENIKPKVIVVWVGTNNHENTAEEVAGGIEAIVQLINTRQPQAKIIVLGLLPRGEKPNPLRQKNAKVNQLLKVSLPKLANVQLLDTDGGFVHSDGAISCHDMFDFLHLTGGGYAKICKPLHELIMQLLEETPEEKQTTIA
# PAFAH1B3 inh: blocks human PAF acetylhydrolase 1B catalytic subunit 3 | Q15102 | recombinant PAFAH1B3, FP-rhodamine probe, fluorescence polarization | inhibition, % at 3.39 µM | hit rate 0.28% among 340,000 | AID 492972;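 active = inhibition above the screen-wide average of all tested compounds plus 3 SD, cut at about 25% in these data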;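 note: 0% = enzyme with DMSO only and 100% = wells lacking PAFAH1B3 protein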
# Target sequence (Q15102 whole entry, looked up): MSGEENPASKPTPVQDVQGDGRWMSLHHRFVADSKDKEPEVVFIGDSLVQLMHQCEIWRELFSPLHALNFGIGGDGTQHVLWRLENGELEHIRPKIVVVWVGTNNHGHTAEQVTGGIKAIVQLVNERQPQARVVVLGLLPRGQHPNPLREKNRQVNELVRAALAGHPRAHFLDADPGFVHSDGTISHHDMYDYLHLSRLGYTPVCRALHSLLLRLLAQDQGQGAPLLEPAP
# pPAFAH inh: inhibitors of human plasma PAF acetylhydrolase (pPAFAH); recombinant pPAFAH, FP-rhodamine probe fluorescence polarization; inhibition, % at 3.39 µM; hit rate 1.5% among 330,000; AID 463082;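 active = inhibition above the mean inhibition across the screen plus 3 SD, cut at about 25% in these data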;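 note: inhibitors block binding of the rhodamine activity-based probe so polarization drops; 0% = enzyme with DMSO and 100% = wells lacking pPAFAH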
# PAFAH2 FP inh: inhibitors of human PAFAH2. Q99487. recombinant PAFAH2, FP-rhodamine activity probe, fluorescence polarization. inhibition, % at 3.39 µM. hit rate 0.99% among 340,000;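 active = inhibition above the mean over all tested compounds plus 3 SD, cut at about 30% in these data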;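 note: inhibitors block probe labeling of enzyme so polarization drops; 0% = enzyme with DMSO and 100% = wells lacking PAFAH2 protein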
# NR3A LBD binder: modulates the human NR3A ligand-binding domain | Tm shift relative to glycine control, % at 25 µM | NR3A LBD differential scanning fluorimetry, Tm shift; 0% = protein alone, 100% = glycine-bound protein | hit rate 2.5% among 340,000;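 active = melting temperature shift of at least 10% of the positive control shift, at one fixed dose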
# * hit, by the source's call; i = inactive; . = no result given. An excerpt weighted towards active compounds, which were near 4.8% of everything screened.
SMILES,UCH37 DUB inh,PAFAH1B2 FP inh,PAFAH1B3 inh,pPAFAH inh,PAFAH2 FP inh,NR3A LBD binder
Cc1ccc(C)c(S(=O)(=O)NN=Cc2ccc(N3CCOCC3)cc2)c1,7.7,.,.,.,.,.
O=C(CSc1nnc(NC(=O)C2CC2)s1)Nc1ccc(F)cc1,0.1,-2.3,1.9,1.8,-11.6,13.6*
COc1ccccc1C(=O)Nc1sc2c(c1C(N)=O)CCCC2,-250.8,5.9,-8.3,3.2,-3.4,35.0*
Cc1nn(-c2ccccc2)c(Cl)c1CN(C(=O)CCl)c1ccc(Cl)cc1,5.5,40.9*,0.0,4.2,2.3,-4.8
ON=Cc1cc(Cl)ccc1OCc1ccccc1Cl,3.6,.,.,.,.,.
COc1cc(-c2nc3ccc(C)cn3c2Nc2ccc3c(c2)OCCO3)ccc1O,.,4.6,-1.6,13.2,8.0,22.6*
COC(=O)c1cnn(-c2ccccc2)c1/C=N/NC(=S)Nc1ccc(Cl)cc1,.,.,.,6.2,.,12.6*
COc1ccc(C2=NN(C(=O)CSc3ncccn3)C(c3ccc(OC)cc3)C2)cc1 (centres undefined),5.7,-0.1,5.0,1.2,8.4,-1.0
O=C(Nc1ccncc1)Nc1cccc(C(F)(F)F)c1,1.6,-7.5,3.3,-3.4,-12.7,14.4*
CCOC(=O)C1(C(=O)OCC)CC1c1ccccc1 (centres undefined),1.3,6.2,8.4,-5.7,-3.3,-1.6
Cc1ccc(OCC(=O)c2ccc(Cl)s2)c([N+](=O)[O-])n1,-1.1,4.7,8.1,24.6*,2.5,-5.3
CCOc1cc(C=NNC(=O)CCn2nc(C)cc2C)ccc1O,-2.1,.,.,.,.,.
FC(F)Oc1ccc(NC(=S)Nc2ccc3cn[nH]c3c2)cc1,-2.6,4.1,5.7,8.0,-6.6,16.6*
CC(CC(=O)NCc1ccco1)=NNC(=O)COc1ccc(C)cc1,-0.5,.,.,.,.,.
Cc1ccc(NS(=O)(=O)c2ccc(NC(=O)c3cccc(NC(=O)C(C)C)c3)cc2)cc1,-1.3,-28.3,-36.2,-26.8,-48.4,18.4*
COc1ccc(O)c(C=NN2CCCCC2)c1,6.6,.,.,.,.,.
Cc1nc(-c2ccccc2)sc1C(=O)Nc1ccccc1F,5.2,9.2,-7.3,8.5,-1.7,2.6
CC(=NNC(=O)c1ccc(Cl)cc1Cl)c1cccnc1,1.3,.,.,.,.,.
O=C(NNC(=O)C1CCN(S(=O)(=O)c2ccc(Cl)cc2)CC1)c1ccc(S(=O)(=O)N2CCCCC2)cc1,-0.6,6.8,-5.6,-0.2,-1.6,22.4*
NC(=NO)c1cn(Cc2ccccc2Cl)c2ccccc12,-0.2,.,.,.,.,.
Cn1c(=O)c2[nH]c(-c3ccccc3)c(O)c2n(C)c1=O,-4.2,4.5,2.2,8.0,1.5,12.5*
Cc1[nH]c2ccccc2c1C=NNC(=O)CNC(=O)c1ccccc1,6.3,.,.,.,.,.
Cc1ccc(NC(=O)c2ncn(CC(=O)NCc3nc4ccccc4[nH]3)n2)cc1C,-0.4,-1.7,10.9,-2.1,-2.3,16.8*
Nc1nonc1-n1nnc(C(=O)N/N=C/C=C/c2ccccc2)c1CSC1=NCCS1,.,.,.,7.8,.,16.3*
COc1cccc(-n2c(CNc3ccc(F)cc3)nnc2SCC(N)=O)c1,-0.1,26.0*,2.4,3.5,2.0,.
SMILES,UCH37 DUB inh,PAFAH1B2 FP inh,PAFAH1B3 inh,pPAFAH inh,PAFAH2 FP inh,NR3A LBD binder
O=C(N/N=C/c1ccc(O)cc1O)c1ccc(CN2C(=O)c3cccc4cccc2c34)cc1,.,43.0*,35.2*,29.7*,38.7*,19.8*
O=C(Cc1ccc(Cl)cc1)NNC(=O)C(=O)NC1CCCCC1,3.4,27.3*,2.1,5.0,6.8,-2.0
CS(=O)(=O)c1ccc2nc(NC(=O)Nc3ccc(Cl)cc3)sc2c1,2.4,-18.0,-22.6,0.7,-25.3,27.6*
CC(C)C[C@H]1CNC(=S)N1CC1CCCN1C[C@H](CC(C)C)N1C[C@H](CC(C)C)N(CCc2ccccc2)C1=S (some centres undefined),.,6.2,9.9,.,7.3,3.9
O=C(/C=C/c1ccc(-c2ccccc2)o1)c1ccccc1,-1.4,-0.9,8.0,26.6*,5.8,-8.0
O=C1CC(N(Cc2cccs2)C(=O)Nc2ccccc2)C(=O)N1c1ccc(Cl)cc1 (centres undefined),6.2,3.6,4.9,7.8,6.1,14.0*
Cc1c(C(=O)O)oc2c1C(=NO)CCC2,0.4,.,.,.,.,.
CC(NC(=O)c1ccco1)C(=O)Nc1nccs1 (centres undefined),2.3,4.4,11.1,-1.9,-2.7,-0.8
Cc1cccc2c(N=Nc3ccc(S(=O)(=O)Nc4ccc(Cl)cc4)cc3[N+](=O)[O-])c(O)[nH]c12,9.2,-5.6,3.1,33.0*,-20.5,-2.6
Oc1c(Br)cc(/C=N/n2c(-c3ccccc3)n[nH]c2=S)c(O)c1Br,.,7.7,28.3*,.,45.4*,-1.4
O=C(O)c1cccc(Cn2c(Cl)c(/C=N/Nc3ccccc3)sc2=O)c1,.,-0.9,9.7,26.8*,12.8,-4.7
O=C(CCC(=O)Nc1ccccc1Cl)NN=Cc1ccccc1,3.4,.,.,.,.,.
CC(C)C[C@H]1CN([C@@H](CC(C)C)CN2CCCC2CN2C(=S)NC[C@@H]2Cc2ccc(O)cc2)C(=S)N1CC1CCCCC1 (some centres undefined),.,4.6,-1.0,.,1.1,13.2*
N#Cc1ccc(Cl)cc1NC(=O)COC(=O)c1ccc(S(=O)(=O)N2CCCC2)cc1,-2.1,4.4,3.2,2.4,4.8,1.8
CCN(C(=O)COC(=O)/C=C/c1ccc(F)cc1)C1CCCCC1,0.8,2.8,3.9,7.0,-2.8,-1.0
Cc1cc(C)nc(N=C(N)Nc2ccc(C)c([N+](=O)[O-])c2)n1,3.7,.,.,.,.,.
O=C(O)c1ccc(Cl)c(S(=O)(=O)N(Cc2ccccc2)c2ccccc2Cl)c1,3.2,28.3*,6.5,7.0,12.4,6.8
Nc1nc2ccccc2[nH]1,-0.1,7.4,3.7,.,-3.6,0.6
O=c1oc(-c2cccs2)nc2scc(-c3cccs3)c12,-14.2,3.4,-4.4,3.3,-1.3,-1.4
COC(=O)C(Cc1ccc(O)cc1)NC(=O)C(C)NC(=O)c1ccc(C(C)(C)C)cc1 (centres undefined),1.7,27.5*,7.3,4.2,6.5,0.8
COc1ccc(OCC(=O)NNC(=O)C(=O)N2CCCC2)cc1,0.3,4.3,5.6,3.4,-5.9,-2.9
Cc1ccc(OCC(=O)Sc2ccc(C)cc2)cc1,9.7,4.9,4.7,-7.3,0.3,15.0*
CC(=O)NN=C(C)c1cccc(C(F)(F)F)c1,2.1,.,.,.,.,.
COc1ccc(NCc2nnc(SCC(=O)Nc3nc(-c4ccccc4)cs3)n2-c2ccccc2)cc1,2.8,7.4,2.5,-2.8,-2.1,11.6*
COc1cccc(NC(=O)CN(C)C(=O)c2oc3c(ccc4ccccc43)c2C)c1,-0.1,-2.1,-6.2,0.3,-5.5,16.8*
SMILES,UCH37 DUB inh,PAFAH1B2 FP inh,PAFAH1B3 inh,pPAFAH inh,PAFAH2 FP inh,NR3A LBD binder
CCc1ccc(NC(=O)CSc2nc(CSc3ccc(C)cc3)cc(=O)[nH]2)cc1,2.1,54.3*,1.6,26.9*,2.1,-6.3
Cc1cc(N/N=C/c2ccc([N+](=O)[O-])o2)nc2ccccc12,.,2.3,-2.1,1.1,-0.8,14.1*
Cc1c(NS(=O)(=O)c2cccc(C(=O)NCc3ccccc3Cl)c2)c(=O)n(-c2ccccc2)n1C,3.5,2.0,5.5,.,5.6,-0.1
Cc1cc(C=NNc2ccc([N+](=O)[O-])cn2)c(C)n1-c1ccc(C(=O)O)cc1,11.4,.,.,.,.,.
COc1ccc(Nc2nc3ccccc3c(=O)[nH]2)cc1,-42.8,5.9,1.2,-5.2,-0.4,-0.1
COc1ccc2nc(N3C(=O)CNC3=S)sc2c1,.,0.7,9.4,9.6,12.0,2.0
